# Entries after “also recorded” stand apart in the source; their conditions may differ.
# Assays:
# CEM cells = assay: Cell proliferation assay: rescue of CEM cells from gemcitabine; assay type: cell-based, human; details: CEM cells treated with gemcitabine with and without DI-87
# Method in brief: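 CEM cells plated at 1×10^3 cells/well, exposed to increasing gemcitabine concentrations (up to 10 μM) with or without 1 μM test compound for 72 hr. Viability read by CellTiter-Glo luminescence after 5 min at room temperature.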
# [1] = target: bovine serum albumin (BSA) (Bos taurus, UniProt P02769); assay: Protein binding assessed by IC50 of dCK inhibitor in presence of BSA; assay type: in vitro ADME; details: 25 and 50 mg/mL BSA
# Method in brief: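 IC50 was compared between the two BSA levels, with duplicate determinations (n=2) reported as mean±SD.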
# [2] = assay type: in vivo, NSG mice
# Method in brief: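 Female NSG mice with subcutaneous CEM xenografts (from 50 mm3) given oral gavage at 10, 25 or 50 mg/kg in PEG-200:Transcutol:Labrasol:Tween-80 (5:3:1:1). One terminal plasma and tumor sample per mouse at 1, 3, 6, 9 and 24 h (n=5 per time point). Methanol extraction with internal standard, LC-MS/MS-MRM. Population model with gut depot, plasma and tumor compartments (ADVAN6, TRANS1), exponential inter-subject error and actual tumor volumes.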
# dCK = dCK (Homo sapiens, UniProt P27707); assay: dCK activity in CEM tumors by [18F]CFA MicroPET/CT, PK-PD model; assay type: in vivo, NSG mice
# Method in brief: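 Male NSG mice bearing subcutaneous CEM tumors (250 mm3) received a single oral dose (5, 10 or 25 mg/kg) in lipid/surfactant vehicle, one time point per mouse (N=4 per time point). Mice were anesthetized and given 740 kBq [18F]CFA i.v. 3 h before imaging. MicroPET/CT acquisition ran 10 min with MAP reconstruction, co-registered CT and manual 3D tumor regions of interest. Modelled tumor concentrations were linked to the effect compartment; linear, Emax and sigmoid Emax fits were compared.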
# CEM tumor xenografts = assay: Growth inhibition of CEM tumor xenografts, DI-87 with thymidine, PK-PD model; assay type: in vivo; details: for Tumor growth, single agent: agent given alone
# Method in brief: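 NSG mice (8–12 weeks) carried subcutaneous CEM xenografts (2 × 10^6 cells, PBS/matrigel 50/50). Dosing began at 50 mm3: oral gavage QD or BID for 16–18 days (PEG-200:Transcutol:Labrasol:Tween-80, 5:3:1:1), plus thymidine 2 g/kg i.p. BID in saline. Controls: thymidine alone, compound plus saline, vehicle plus saline. Tumor size tracked (n=5). An Emax indirect-response PD model was linked to population PK tumor concentrations.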
# [3] = oral 10, 25, 50 mg/kg, plasma-tumor population PK model
# [4] = plasma-tumor population PK model
# [5] = sigmoid Emax indirect response model
# dCK, sequence (P27707 whole entry): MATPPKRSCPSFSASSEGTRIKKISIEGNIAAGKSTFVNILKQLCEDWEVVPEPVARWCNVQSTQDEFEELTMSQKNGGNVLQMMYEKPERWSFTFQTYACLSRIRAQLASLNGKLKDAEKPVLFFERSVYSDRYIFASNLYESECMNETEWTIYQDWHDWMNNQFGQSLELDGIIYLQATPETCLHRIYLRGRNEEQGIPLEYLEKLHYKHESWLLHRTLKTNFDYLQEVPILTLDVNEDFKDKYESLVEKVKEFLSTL
# bovine serum albumin (BSA), sequence (P02769 25-607): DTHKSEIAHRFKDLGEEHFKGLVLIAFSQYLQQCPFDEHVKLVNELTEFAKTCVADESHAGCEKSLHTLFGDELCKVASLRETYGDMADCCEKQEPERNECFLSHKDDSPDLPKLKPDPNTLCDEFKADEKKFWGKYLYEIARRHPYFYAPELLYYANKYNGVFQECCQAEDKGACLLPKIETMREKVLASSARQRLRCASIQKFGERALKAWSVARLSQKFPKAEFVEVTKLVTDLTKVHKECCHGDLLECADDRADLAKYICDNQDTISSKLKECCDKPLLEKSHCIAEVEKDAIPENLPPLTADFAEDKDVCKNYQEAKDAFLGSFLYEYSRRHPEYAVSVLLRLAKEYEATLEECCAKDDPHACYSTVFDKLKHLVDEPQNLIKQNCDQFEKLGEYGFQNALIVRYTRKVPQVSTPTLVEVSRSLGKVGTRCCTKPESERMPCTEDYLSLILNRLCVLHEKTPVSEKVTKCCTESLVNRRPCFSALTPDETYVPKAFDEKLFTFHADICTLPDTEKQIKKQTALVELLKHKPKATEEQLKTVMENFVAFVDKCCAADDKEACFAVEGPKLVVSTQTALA
structure (smiles),measurement,setting,value
"COc1ccc(-c2nc([C@@H](C)Sc3nc(N)cc(N)n3)c(C)s2)cc1OCCN1CCOCC1 [DI-87, (R)-2-((1-(2-(4-methoxy-3-(2-morpholinoethoxy)phenyl)-5-methylthiazol-4-yl)ethyl)thio)pyrimidine-4,6-diamine]",Prevention of gemcitabine cytotoxicity,CEM cells,fully prevented cytotoxicity following gemcitabine treatment
same,Protein binding (IC50 in presence of BSA),[1],low protein binding; also recorded: retained its potency in the presence of albumin
same,Protein binding (IC50 in presence of BSA),[1]; listed as (R)-DI-87,comparatively lower than its predecessor
same,Half-life (plasma),[2]; 0.693/(CL/V),4.2 h
same,half-life,"[2]; female, NSG, mouse, plasma, oral, Half-life (plasma), 0.693/(CL/V)",4 h
same,KA (absorption constant),[2]; fixed to the estimate from the plasma PK model,0.66 (FIXED) hr
same,Time of peak tumor concentration,"[2]; oral 10, 25, 50 mg/kg, CEM tumor",3 to 9 h
same,CL,[2]; [3],7.67 mL/min/kg
same,V (plasma volume of distribution),[2]; [3],2.78 L/kg
same,Q (intercompartmental clearance plasma-tumor),[2]; [4],0.075 mL/min/kg
same,Scalar,[2]; [4],3.69
same,EC50,dCK,617 nM
same,"Gamma (Hill coefficient), DCK inhibition PK-PD model",dCK; [5],58.6
same,"Kin, DCK inhibition PK-PD model",dCK; [5],0.76
same,"Kout, DCK inhibition PK-PD model",dCK; [5],0.12
same,"Emax, DCK inhibition PK-PD model","dCK; sigmoid Emax indirect response model, linked to tumor concentrations",1.20
same,dCK inhibition (PET),dCK; single oral dose 5 mg/kg,minimal dCK inhibition with rapid recovery
same,dCK inhibition (PET),dCK; single oral dose 10 mg/kg,full inhibition with recovery initiating at the 12 hr time point
same,Earliest time of full dCK inhibition (PET),dCK; single oral dose 25 mg/kg,3 h
same,Time to full recovery of dCK enzyme activity (PET),dCK; single oral dose 25 mg/kg,≤ 36 h
same,Tumor growth inhibition,"CEM tumor xenografts; DI-87 25 mg/kg BID oral with thymidine 2 g/kg i.p. BID, 25 mg/kg",Near complete growth inhibition; also recorded: maximal tumor growth inhibition
same,"Emax, Growth Inhibition PK-PD Model","CEM tumor xenografts; Emax indirect response model, DI-87 with i.p. thymidine",1.06
same,EC50,"CEM tumor xenografts; Mus musculus, ip, read-out: EC50, Growth Inhibition PK-PD Model",3.63 µg/mL
same,"Tumor growth, single agent",CEM tumor xenografts; data not shown,tumor growth curves similar to the control; also recorded: essentially no ability to inhibit growth
same,Tolerability as a single agent,"CEM tumor xenografts; single agent, higher doses, data not shown",well tolerated at higher doses
"Cc1cn([C@H]2C[C@H](O)[C@@H](CO)O2)c(=O)[nH]c1=O [thymidine, reference compound]","Tumor growth, single agent",CEM tumor xenografts; data not shown,tumor growth curves similar to the control
